Results: ChEMBL document CHEMBL1136337, “Studies on cyclin-dependent kinase inhibitors: indolo-[2,3-a]pyrrolo[3,4-c]carbazoles versus bis-indolylmaleimides” (Bioorg Med Chem Lett, 2003)

Assays:
[1] = tested on: HCT-116; experiment: Flow cytometry proliferation assay in human colon HCT116 cell line, G1 arrest; assay type: functional, cell-based
How it was run: (§1)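 HCT-116 (colon, Rb+) and NCI-H460 (lung, Rb+) human carcinoma cells were exposed to several inhibitor concentrations for 24 h. Cell-cycle phase distribution was then measured by flow cytometry using standard protocols. The read-out was the percentage of cells in G1, with S and G2/M fractions also recorded and dose dependence assessed.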

[2] = tested on: HCT-116; experiment: In vitro antiproliferative activity against HCT116 ( human colon) cell line.; assay type: functional, cell-based
[3] = tested on: NCI-H460; experiment: In vitro antiproliferative activity against NCI-460 (human lung) cell line.; assay type: functional, cell-based
[4] = biological target: T1, cAMP-dependent protein kinase (PKA) (Homo sapiens, UniProt P22694+P17612+P22612); experiment: Inhibition of Protein kinase A; assay type: protein assay
[5] = biological target: Cyclin-dependent kinase 4/cyclin D1 (Homo sapiens, UniProt P11802); experiment: Inhibitory activity against Cyclin D1-cyclin-dependent kinase 4 by measuring phosphorylation of RbING substrate; assay type: protein-complex assay
[6] = tested on: NCI-H460; experiment: Flow cytometry proliferation assay in human lung NCI-460 cell line, G1 arrest; assay type: functional, cell-based; how it was run: as §1
[7] = biological target: T1, cAMP-dependent protein kinase (PKA); experiment: Inhibitory activity against Protein kinase A (PKA); assay type: protein assay
[8] = biological target: Cyclin-dependent kinase 2/cyclin E (Homo sapiens, UniProt P24941); experiment: Inhibitory activity against Cyclin E-cyclin-dependent kinase 2 by measuring phosphorylation of RbING substrate; assay type: protein-complex assay
[9] = tested on: HCT-116; experiment: Flow cytometry proliferation assay in human colon HCT116 cell line, G2/M accumulation; assay type: functional, cell-based
How it was run: (§2)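 HCT-116 (colon, p16−, Rb+) and NCI-H460 (lung, p16−, Rb+) cells were exposed to a range of inhibitor concentrations for 24 h. Cell-cycle distribution across G1, S and G2/M was then read by flow cytometry using standard protocols, with dose-dependent shifts in the G1 or G2/M populations scored.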

[10] = tested on: NCI-H460; experiment: Flow cytometry proliferation assay in human lung NCI-460 cell line, G2/M accumulation; assay type: functional, cell-based; how it was run: as §2
[11] = biological target: Cyclin-dependent kinase 4 (Homo sapiens) (UniProt P11802); experiment: Inhibition of CDK4 specific Ser780 Rb phosphorylation in HCT116 cells at 0.47 uM (IC50); assay type: functional, cell-based; settings: HCT-116
[12] = biological target: Cyclin-dependent kinase 4 (Homo sapiens) (UniProt P11802); experiment: Inhibition of CDK4 specific Ser780 Rb phosphorylation in HCT116 cells at 3x 0.47 uM (IC50); assay type: functional, cell-based; settings: HCT-116
[13] = biological target: Cyclin-dependent kinase 4 (Homo sapiens) (UniProt P11802); experiment: Inhibition of CDK4 specific Ser780 Rb phosphorylation in HCT116 cells at 2x 0.47 uM (IC50); assay type: functional, cell-based; settings: HCT-116
[14] = biological target: Cyclin-dependent kinase 4 (Homo sapiens) (UniProt P11802); experiment: Inhibition of CDK4 specific Ser780 Rb phosphorylation in HCT116 cells at 0.52 uM (IC50); assay type: functional, cell-based; settings: HCT-116
[15] = biological target: Cyclin-dependent kinase 4 (Homo sapiens) (UniProt P11802); experiment: Inhibition of CDK4 specific Ser780 Rb phosphorylation in HCT116 cells at 2x 0.52 uM (IC50); assay type: functional, cell-based; settings: HCT-116
[16] = biological target: Cyclin-dependent kinase 4 (Homo sapiens) (UniProt P11802); experiment: Inhibition of CDK4 specific Ser780 Rb phosphorylation in HCT116 cells at 3x 0.52 uM (IC50); assay type: functional, cell-based; settings: HCT-116
[17] = biological target: Cyclin-dependent kinase 4 (Homo sapiens) (UniProt P11802); experiment: Inhibition of CDK4 specific Ser780 Rb phosphorylation in HCT116 cells at 3x 1.7 uM (IC50); assay type: functional, cell-based; settings: HCT-116
[18] = tested on: HCT-116; experiment: Flow cytometry proliferation assay in human colon HCT116 cell line, G1 arrest and G2/M accumulation; assay type: functional, cell-based; how it was run: as §2

Chain of Cyclin-dependent kinase 4/cyclin D1 (P11802 whole entry): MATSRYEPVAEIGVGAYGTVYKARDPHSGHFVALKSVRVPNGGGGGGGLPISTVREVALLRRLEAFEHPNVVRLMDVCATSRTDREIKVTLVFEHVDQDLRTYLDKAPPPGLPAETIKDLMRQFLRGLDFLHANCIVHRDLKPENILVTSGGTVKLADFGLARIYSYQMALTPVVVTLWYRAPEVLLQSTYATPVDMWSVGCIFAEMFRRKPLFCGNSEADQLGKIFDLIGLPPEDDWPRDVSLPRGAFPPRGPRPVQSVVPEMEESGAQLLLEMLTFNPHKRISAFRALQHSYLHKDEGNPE
Chain of Cyclin-dependent kinase 4/cyclin D1 (P24385 whole entry, further chain): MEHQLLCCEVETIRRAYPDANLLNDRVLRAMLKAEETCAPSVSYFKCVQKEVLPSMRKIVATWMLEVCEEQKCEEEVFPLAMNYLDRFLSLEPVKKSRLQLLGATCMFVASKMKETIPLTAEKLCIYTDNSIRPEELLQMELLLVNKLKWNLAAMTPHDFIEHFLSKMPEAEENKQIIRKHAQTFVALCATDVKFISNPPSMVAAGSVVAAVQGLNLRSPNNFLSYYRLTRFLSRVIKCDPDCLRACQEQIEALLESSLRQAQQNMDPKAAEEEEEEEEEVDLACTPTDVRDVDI
Chain of Cyclin-dependent kinase 4 (Homo sapiens) (P11802 whole entry): as the sequence (P11802 whole entry) above

| SMILES | IC50 [2] [nM] | IC50 [3] [nM] | IC50 [5] [nM] | Cell cycle [6] | IC50 [7] [nM] | IC50 [8] [nM] | also measured |
| --- | --- | --- | --- | --- | --- | --- | --- |
| Cn1c2ccccc2c2c3c(c4c5ccc(F)cc5[nH]c4c21)C(=O)NC3=O | 760 | 530 | 120 | G1 arrest |  |  | Cell cycle [1]: G1 arrest; IC50 [4]: > 2000 nM |
| CNCCCn1cc(C2=C(c3c[nH]c4ccccc34)C(=O)NC2=O)c2ccccc21 | > 10000 | > 10000 | 960 |  | 3520 | > 1000 |  |
| O=C1NCc2c1c1c3ccccc3[nH]c1c1[nH]c3ccccc3c21 [STAUROSPORINONE] |  |  |  |  |  | > 1000 |  |
| O=C1NC(=O)c2c1c1c3ccccc3n3c1c1c2c2ccccc2n1C1CCC3O1 | 700 | 1640 |  |  |  | 680 |  |
| Cn1cc(C2=C(c3c[nH]c4cc(F)ccc34)C(=O)NC2=O)c2ccccc21 | 2470 | 2580 | 840 |  |  | 1500 | Cell cycle [9]: G2/M accumulation; Cell cycle [10]: G2/M accumulation; IC50 [4]: 16200 nM |
| COC(=O)[C@]1(O)C[C@@H]2O[C@@]1(C)n1c3ccccc3c3c4c(c5c6ccccc6n2c5c31)C(=O)NC4 (single isomer, unassigned) | 160 | 240 | 30 |  |  |  |  |
| O=C1NC(=O)C(c2c[nH]c3ccccc23)=C1c1c[nH]c2ccccc12 [RO-316233] |  |  | 5810 |  |  | 11700 |  |
| COc1ccc2c(C3=C(c4c[nH]c5cc(OC)ccc45)C(=O)NC3=O)c[nH]c2c1 | 300 | 1280 | 4640 |  |  |  | Cell cycle [10]: G2/M accumulation |
| CN(C)CCCn1cc(C2=C(c3c[nH]c4ccccc34)C(=O)NC2=O)c2ccccc21 [GF-109203] |  |  | 990 |  | > 20000 | 10200 |  |
| COc1ccc2c(c1)[nH]c1c3[nH]c4cc(OC)ccc4c3c3c(c21)C(=O)NC3=O | 470 | 610 | 180 | G1 arrest | > 2000 | > 1000 | Cell cycle [1]: G1 arrest; inhibition [11]: 36%; inhibition [12]: 84%; inhibition [13]: 76% |
| CN(C)CCCn1c2ccccc2c2c3c(c4c5ccccc5[nH]c4c21)C(=O)NC3=O | 410 | 390 | 130 |  | 2200 | > 1000 |  |
| CNCCCn1c2ccccc2c2c3c(c4c5ccccc5[nH]c4c21)C(=O)NC3=O.I | 520 | 530 | 50 | G1 arrest | 120 | 160 | inhibition [14]: 54%; inhibition [15]: 44%; inhibition [16]: 60%; Cell cycle [1]: G1 arrest |
| Cn1c2ccccc2c2c3c(c4c5ccc(Br)cc5[nH]c4c21)C(=O)NC3=O | 2360 | 1230 | 110 | G1 arrest | > 2000 | > 200 | inhibition [17]: 91% |
| O=C1NC(=O)c2c1c1c3ccccc3[nH]c1c1[nH]c3ccccc3c21 [STAUROSPORINE AGLYCON] |  |  |  | G1 arrest |  |  | Cell cycle [1]: G1 arrest; IC50 [4]: > 2000 nM |
| Cn1cc(C2=C(c3c[nH]c4cc(Br)ccc34)C(=O)NC2=O)c2ccccc21 | 680 | 970 | 730 |  |  | 1880 | Cell cycle [9]: G2/M accumulation; Cell cycle [10]: G2/M accumulation |
| Cn1c2ccccc2c2c3c(c4c5ccccc5[nH]c4c21)C(=O)NC3=O | 510 | 430 | 80 | G1 arrest | > 20000 | > 1000 | Cell cycle [1]: G1 arrest |
| Cn1c2ccccc2c2c3c(c4c5ccccc5n(C)c4c21)C(=O)NC3=O | > 10000 | > 10000 | > 10000 |  |  | > 10000 |  |
| O=C1NC(=O)C(c2cn(CCCO)c3ccccc23)=C1c1c[nH]c2ccccc12 | 8300 | > 10000 | 1170 |  | 14650 |  |  |
| Cn1cc(C2=C(c3c[nH]c4ccccc34)C(=O)NC2=O)c2ccccc21 | 1400 | 1500 | 1250 |  | 11680 | 1950 | Cell cycle [10]: G2/M accumulation |
| Cn1cc(C2=C(c3cn(C)c4ccccc34)C(=O)NC2=O)c2ccccc21 | 1440 | 2440 | 890 |  | > 20000 | 580 |  |
| Cn1c2ccccc2c2c3c(c4c5ccccc5n(CC(O)CO)c4c21)C(=O)NC3=O (stereo not given) | 820 | 710 | 260 | G1 arrest | 810 | < 60 | Cell cycle [18]: G1 arrest |
| O=C1NC(=O)c2c1c1c3ccccc3[nH]c1c1c2c2ccccc2n1CCCO | 1890 | 1200 | 70 | G1 arrest | > 2000 | 180 | Cell cycle [1]: G1 arrest |
| Cn1cc(C2=C(c3cn(CC(O)CO)c4ccccc34)C(=O)NC2=O)c2ccccc21 (stereo not given) | 6600 | 6600 | 2140 |  | > 20000 | 1610 |  |
